In data set [1] the target is T1, Oxysterols receptor LXR-alpha (Homo sapiens) (UniProt Q13133).
T1 sequence (whole entry): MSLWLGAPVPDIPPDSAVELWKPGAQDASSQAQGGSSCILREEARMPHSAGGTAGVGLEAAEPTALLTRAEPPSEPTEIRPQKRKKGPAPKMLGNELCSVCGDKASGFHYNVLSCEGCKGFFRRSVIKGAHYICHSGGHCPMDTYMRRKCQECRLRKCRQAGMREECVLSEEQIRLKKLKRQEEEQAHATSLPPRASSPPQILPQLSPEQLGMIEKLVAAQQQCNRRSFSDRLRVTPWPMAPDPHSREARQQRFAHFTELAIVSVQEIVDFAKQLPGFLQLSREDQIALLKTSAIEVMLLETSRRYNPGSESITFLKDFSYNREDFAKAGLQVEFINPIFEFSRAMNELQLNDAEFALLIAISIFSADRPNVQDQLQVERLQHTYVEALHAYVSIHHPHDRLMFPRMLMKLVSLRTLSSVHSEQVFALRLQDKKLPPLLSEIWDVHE
The data set can be described thus: Activation of GAL4 fused human LXR alpha expressed in HEK293 cells after 24 hrs by luciferase reporter gene assay relative to 22R-HC. The format is cell-based. In outline: (§1)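 HEK293 cells carrying the Gal4-LXR-α or Gal4-LXR-β chimera plus the pMH100X4-TK-luc and Renilla reporters. Treatment started 6 h post-transfection and ran 24 h. Dual luciferase read-out. Efficacy is given as % of the response to 8 μM 22R-HC, ± SD, from three to five independent experiments.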
Background: Reporter assays use an easily measured gene product as a stand-in for the process of interest.

Another data set has as its system HEK293. The data set can be described thus: Activation of GAL4 fused human RXR expressed in HEK293 cells at 10 uM after 24 hrs by luciferase reporter gene assay.
A short description of data set [2]: Agonist activity at LXR in human U937 cells assessed as upregulation of SREBP1c mRNA levels at 10 uM after 6 hrs by qPCR analysis. The format is cell-based. Put shortly:
(§2)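 U937 cells, 3x10⁶ in 10 ml RPMI with 10% FBS, differentiated with PMA 10 ng/ml for 72 h at 37 °C, then treated with ligand (10 μM) for 6 h. Total RNA was isolated with TRIZOL; 2 µg was reverse-transcribed for 1 h at 42 °C. Transcripts were measured by qPCR. Mean ± SD of three biological samples; ANOVA with Dunnett's test.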
In general terms: In qPCR the cycle at which signal appears reflects the starting amount.

Data set [3] deals with T2, Peroxisome proliferator-activated receptor gamma (Homo sapiens) (UniProt P37231).
T2 sequence (whole entry): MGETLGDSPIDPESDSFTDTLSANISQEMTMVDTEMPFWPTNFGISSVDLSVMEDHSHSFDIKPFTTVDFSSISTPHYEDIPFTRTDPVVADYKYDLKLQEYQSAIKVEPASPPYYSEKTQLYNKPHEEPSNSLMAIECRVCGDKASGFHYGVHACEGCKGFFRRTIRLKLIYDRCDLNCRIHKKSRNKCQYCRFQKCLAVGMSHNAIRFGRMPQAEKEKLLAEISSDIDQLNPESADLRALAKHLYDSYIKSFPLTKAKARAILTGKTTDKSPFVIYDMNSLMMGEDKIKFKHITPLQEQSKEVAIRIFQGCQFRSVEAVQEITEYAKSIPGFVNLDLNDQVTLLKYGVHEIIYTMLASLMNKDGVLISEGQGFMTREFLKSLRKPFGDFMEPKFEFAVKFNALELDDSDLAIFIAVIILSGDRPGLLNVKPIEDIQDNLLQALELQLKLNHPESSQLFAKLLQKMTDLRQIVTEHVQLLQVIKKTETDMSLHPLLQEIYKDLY
The data set can be described thus: Activation of GAL4 fused human PPARgamma expressed in HEK293 cells at 10 uM after 24 hrs by luciferase reporter gene assay.

A short description of data set [4]: Agonist activity at LXR in human U937 cells assessed as upregulation of FASN mRNA levels at 10 uM after 6 hrs by qPCR analysis. It is filed as cell-based. Put shortly: as §2
Data set [5] can be described thus: Agonist activity at LXR in human HepG2 cells assessed as upregulation of SCD1 mRNA levels at 10 uM after 6 hrs by qPCR analysis. It is filed as cell-based. In outline: (§3)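 HepG2 cells treated with ligand (10 μM). Total RNA was extracted with TRIZOL; 2 µg was reverse-transcribed (1 h, 42 °C). SREBP1c, FASN and SCD1 transcripts were measured by qPCR. Mean ± SD of three biological samples; ANOVA with Dunnett's test.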

Data set [6] can be described thus: Agonist activity at LXR in human HepG2 cells assessed as upregulation of SREBP1c mRNA levels at 10 uM after 6 hrs by qPCR analysis. The format is cell-based. In outline: as §3
In data set [7] the target is T3, Oxysterols receptor LXR-beta (Homo sapiens) (UniProt P55055).
T3 sequence (whole entry): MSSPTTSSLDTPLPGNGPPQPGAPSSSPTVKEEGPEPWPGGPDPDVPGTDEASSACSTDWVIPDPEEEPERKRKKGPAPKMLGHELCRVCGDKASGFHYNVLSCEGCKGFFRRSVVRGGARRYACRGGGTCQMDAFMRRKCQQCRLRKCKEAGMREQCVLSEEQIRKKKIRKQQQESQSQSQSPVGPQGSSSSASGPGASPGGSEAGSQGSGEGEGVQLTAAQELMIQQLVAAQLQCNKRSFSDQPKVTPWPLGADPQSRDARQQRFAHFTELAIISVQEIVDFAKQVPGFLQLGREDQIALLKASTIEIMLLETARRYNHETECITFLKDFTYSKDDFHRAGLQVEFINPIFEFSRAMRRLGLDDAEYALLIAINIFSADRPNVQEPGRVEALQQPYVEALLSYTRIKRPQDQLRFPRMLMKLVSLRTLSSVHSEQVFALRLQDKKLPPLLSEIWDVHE
The data set can be described thus: Activation of GAL4 fused human LXR beta expressed in HEK293 cells after 24 hrs by luciferase reporter gene assay relative to 22R-HC. The format is cell-based. Put shortly: as §1

Data set [8] can be described thus: Agonist activity at LXR in human U937 cells assessed as upregulation of SCD1 mRNA levels at 10 uM after 6 hrs by qPCR analysis relative to control. It is filed as cell-based. As to conditions: for Activity: human, 6 h, 10 µM; for fold induction at 10 µM: Homo sapiens, U-937, 6 h, read-out: FC. Put shortly:
as §2

The species named for data set [9] is Homo sapiens. Put plainly: Agonist activity at LXR in human U937 cells assessed as upregulation of ABCA1 mRNA levels at 10 uM after 6 hrs by qPCR analysis. The format is cell-based. Put shortly: as §2
Data set [10] is described as follows: Agonist activity at LXR in human HepG2 cells assessed as upregulation of FASN mRNA levels at 10 uM after 6 hrs by qPCR analysis. It is filed as cell-based. Put shortly:
as §3

The species entered for data set [11] is Homo sapiens. Put plainly: Agonist activity at LXR in human U937 cells assessed as downregulation of LPS-induced TNFalpha mRNA expression at 10 uM after 6 hrs by qPCR analysis. The format is cell-based. Put shortly:
(§4)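 PMA-differentiated U937 cells (10 ng/ml PMA, 72 h) were given LPS 100 ng/ml together with compound (10 μM) for 6 h. CCL2 and TNFα mRNA were measured by qPCR after TRIZOL RNA extraction and reverse transcription. Three biological samples per group, mean ± SD.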

The target in data set [12] is T4, Oxysterols receptor LXR-beta (Homo sapiens, UniProt P55055).
T4 sequence (P55055 whole entry): T3 sequence (whole entry)
Put plainly: Activation of GAL4 fused human LXR beta expressed in HEK293 cells after 24 hrs by luciferase reporter gene assay. The format is cell-based. Put shortly: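 HEK293 cells (4x10⁴/well), grown in DMEM with 10% FBS at 37 °C under 5% CO₂, transiently co-transfected with pMH100X4-TK-luc, Renilla and the Gal4-LXR-α or Gal4-LXR-β plasmid. Dosing began 6 h after transfection and lasted 24 h, at 32, 16, 8, 4, 2 and 1 μM. Dual luciferase read-out. EC50 came from dose-response curves, averaged over three to five independent experiments, ± SD.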

The species named for data set [13] is Homo sapiens. Put plainly: Agonist activity at LXR in human U937 cells assessed as downregulation of LPS-induced CCL2 mRNA expression at 10 uM after 6 hrs by qPCR analysis. It is filed as cell-based. Put shortly:
as §4

Activity calls are given as the source filed them. No cut-off for these calls is given here.

Consider `CC[C@@H](C(C)C)[C@H]1O[C@@H]1[C@@H](C)[C@H]1CC[C@H]2[C@@H]3CC=C4C[C@@H](O)CC[C@]4(C)[C@H]3CC[C@]12C`, for which the Efficacy in data set [1] amounted to 489%; in data set [7], 142%. For the same compound, the outcome (with HEK293; in data set [3]) was inactive. The Activity result is recorded as “Not Active” in data set [2]; “Not Active” in data set [4]; “Not Active” in [5]; “Active” in data set [6]; “Not Active” in data set [8]; “Not Active” in data set [10]. For the same compound, the outcome in the data set filed under Homo sapiens [9] and in the data set listed under Homo sapiens [11] was Active.

`CC(C)[C@@H](C)CC(=O)[C@@H](C)[C@H]1CC[C@H]2C3=CC=C4C[C@@H](O)CC[C@]4(C)[C@H]3CC[C@]12C` showed an Efficacy in data set [1] of 70.2%. Moreover, the result (in the data set on HEK293; in data set [3]) was inactive. For the same compound, the Activity entry in data set [2], in data set [4], in data set [5], in data set [6], in [8] and in data set [10] was “Not Active” in each case. Besides, in data set [12], the EC50 entry is given as “Not Active”. Besides, the outcome in the data set filed under Homo sapiens [9] was Active.

On to `CC(C)[C@@H](C)C(=O)C[C@@H](C)[C@H]1CC[C@H]2C3=CC=C4C[C@@H](O)CC[C@]4(C)[C@H]3CC[C@]12C`, for which the Efficacy in data set [1] was found to be 151%. The result (with HEK293; in data set [3]) was inactive. Further, the Activity entry in [2], in data set [4], in data set [5], in data set [6], in [8] and in data set [10] was “Not Active” in each case. Further, the EC50 entry in data set [12] is recorded as “Not Active”. Moreover, the outcome in the data set listed under Homo sapiens [9] was Active.

In the case of `CC[C@H](C(=O)C[C@@H](C)[C@H]1CC[C@H]2[C@@H]3CC=C4C[C@@H](O)CC[C@]4(C)[C@H]3CC[C@]12C)C(C)C`, the Efficacy in data set [1] is 12.4%; in data set [7] it was 46.4%. For the same compound, the result (in the data set on HEK293; in data set [3]) was inactive. The Activity entry in data set [2], in data set [4], in data set [5], in data set [6] and in [10] was “Not Active” in each case. Also, the fold induction at 10 µM in data set [8] was < 2. Besides, the outcome in the data set filed under Homo sapiens [9] and in the data set listed under Homo sapiens [11] was Active.

As to `CC(C)[C@@H](C)[C@@H]1O[C@H]1[C@@H](C)[C@H]1CC[C@H]2C3=CC=C4C[C@@H](O)CC[C@]4(C)[C@H]3CC[C@]12C`, the Efficacy in data set [1] amounted to 51.7%; in data set [7] it was 48.5%. The result (in the data set with HEK293; in [3]) was inactive. The Activity result in data set [2] is given as “Not Active”; in [4], “Not Active”; in data set [5] it was “Not Active”; in data set [6], “Active”; in data set [10] it was “Not Active”. In addition, the outcome in the data set listed under Homo sapiens [13] and in the data set listed under Homo sapiens [9] was Active. For the same compound, the fold induction at 10 µM in [8] was < 2.

As to `CC(C)[C@@H](C)[C@H](O)C[C@@H](C)[C@H]1CC[C@H]2C3=CC=C4C[C@@H](O)CC[C@]4(C)[C@H]3CC[C@]12C`, the Efficacy in data set [1] is 63.9%. In addition, the result (with HEK293; in [3]) was inactive. The Activity result in data set [2], in data set [4], in data set [5], in data set [6], in data set [8] and in [10] was “Not Active” each time. Further, in [12], the EC50 result was “Not Active”. Also, the result in the data set listed under Homo sapiens [9] was Active.

Consider `O=S(=O)(c1ccccc1)N(CC(F)(F)F)c1ccc(C(O)(C(F)(F)F)C(F)(F)F)cc1` [T091317], for which the Activity result in data set [2] is “Active”; in [4], “Not Active”; in data set [5], “Not Active”; in [6] it was “Not Active”; in data set [8], “Not Active”; in data set [10] it was “Not Active”. For the same compound, the result in the data set listed under Homo sapiens [13] and in the data set listed under Homo sapiens [9] was Active.

Turning to `CC[C@@H](C(C)C)[C@@H]1O[C@H]1[C@@H](C)[C@H]1CC[C@H]2[C@@H]3CC=C4C[C@@H](O)CC[C@]4(C)[C@H]3CC[C@]12C`, the Efficacy turned out to be 56.8% in [1] and 36.3% in data set [7]. The result (in the data set on HEK293; in data set [3]) was inactive. Moreover, the Activity entry in data set [2], in data set [4], in data set [5], in [6], in [8] and in [10] was “Not Active” in each case. Moreover, the result in the data set filed under Homo sapiens [9] was Active.

For the origin of these results see ChEMBL document CHEMBL4038329, “Side-Chain Modified Ergosterol and Stigmasterol Derivatives as Liver X Receptor Agonists” (J Med Chem, 2017).
